MLLE-PAM2 inh = blocks PAM2 peptide binding to the PABP1 MLLE domain; P11940; inhibition, % at 20 µM; GST-MLLE / FITC-PAM2 fluorescence polarization; AID 588489; actives 0.36% (n = 360,000); in the data active = inhibition above about 35%, passing the limit was not always enough;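 note: plate controls were DMSO wells with GST-MLLE for no effect and wells lacking GST-MLLE protein for full effect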
Target sequence (P11940 whole entry, looked up, the tested form may be a part): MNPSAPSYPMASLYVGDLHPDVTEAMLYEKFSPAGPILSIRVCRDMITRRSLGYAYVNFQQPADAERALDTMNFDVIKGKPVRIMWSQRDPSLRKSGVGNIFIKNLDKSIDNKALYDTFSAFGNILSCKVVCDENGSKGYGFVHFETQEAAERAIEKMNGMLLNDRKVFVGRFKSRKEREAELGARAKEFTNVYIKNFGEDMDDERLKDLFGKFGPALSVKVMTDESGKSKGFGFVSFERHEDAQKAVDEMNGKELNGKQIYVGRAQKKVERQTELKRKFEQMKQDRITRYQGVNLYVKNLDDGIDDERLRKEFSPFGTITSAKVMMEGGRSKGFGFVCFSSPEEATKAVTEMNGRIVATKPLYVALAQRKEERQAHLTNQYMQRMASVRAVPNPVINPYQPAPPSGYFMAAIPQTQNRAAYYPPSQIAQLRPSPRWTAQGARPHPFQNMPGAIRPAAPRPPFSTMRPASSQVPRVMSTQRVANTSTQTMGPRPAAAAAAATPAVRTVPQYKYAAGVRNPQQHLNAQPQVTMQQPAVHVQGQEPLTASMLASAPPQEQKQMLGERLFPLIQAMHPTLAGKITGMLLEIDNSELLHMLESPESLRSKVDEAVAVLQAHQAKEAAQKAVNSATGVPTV
TCR CD3 inh = inhibitors of human TCR-CD3 interaction. TAMRA-labeled TCR probe fluorescence, biochemical. inhibition, % at 9.4 µM. actives 0.37% (n = 360,000); in the data active = inhibition above about 19%;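 note: recombinant mutant TCR 2C K166C tagged with TAMRA read by polarization; 0% = receptor in buffer alone and 100% = receptor with positive control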
PABP FP inh = PABP-poly(A) binding inhibition | PABP-poly(A) RNA binding, fluorescence polarization | calls only at 35 µM | actives 1% (n = 290,000);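 note: calls also rest on retests at 20 µM and on dose response follow-up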
eIF4H FP inh = inhibitors of RNA binding by human eIF4H; eIF4H fluorescence polarization binding assay; inhibition, % at 35 µM; actives 0.94% (n = 290,000); AID 2012;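 note: calls also rest on retests at 20 µM and on dose response follow-up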
RBBP9 inhibitor = blocks human serine hydrolase RBBP9. O75884. recombinant RBBP9, FP-Rh probe fluorescence polarization. inhibition, % at 7.94 µM. actives 0.2% (n = 220,000);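 active = inhibition above the campaign mean of all tested compounds plus 3 SD, cut at about 14% in these data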;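 note: plate controls were DMSO wells with RBBP9 for no effect and wells lacking RBBP9 protein for full effect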
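System: RBBP9 protein / Quantity: 2.5 µM RBBP9 dispensing solution, before mixing / Also added: Serine-hydrolase probe FP-Rh, 375 nM pre-mixing / Dosing: 7.94 µM single dose, 0.794% DMSO / Timing: enzyme-compound preincubation 30 min, then probe labeling 45 min, 25 °C / Signal: FP readout at 525/598 nm / Controls: DMSO-treated enzyme wells and wells lacking RBBP9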
* hit, by the source's call; i = inactive; ? = inconclusive; . = no result shown; + = active, no number. Shown are actives, neighbours in structure and some others; about 1.6% of the full set was active somewhere. Unless noted, the rule behind the calls is not given here.

SMILES	MLLE-PAM2 inh	TCR CD3 inh	PABP FP inh	eIF4H FP inh	RBBP9 inhibitor
C/C(=N\NC(=O)c1ccc(N)cc1)C1CC1	7.5	9.2	i	3.5	.
O=c1cccccc1NN=C1CCCCC1	-15.7	4.1	+	81.7*	-2.2
COc1ccc(N/C=C\C(=O)c2ccc(Br)cc2)cc1OC	-91.2	-6.6	i	71.4*	-11.0
C(=N\C(/N=C/c1ccco1)c1ccco1)/c1ccco1	12.1	1.6	+	102.7*	-1.8
Nc1ccn([C@@H]2O[C@H](C(=O)N[C@H](Cc3ccccc3)C(=O)NCC(=O)N3CCOCC3)[C@@H](O)[C@H]2O)c(=O)n1	.	-0.4	.	.	.
CC(C)C[C@H](NC(=O)c1ccc(Cl)c(Cl)c1)C(=O)N1CCC[C@H]1C(=O)NCc1ccccc1	.	3.9	.	.	.
CNC(=O)c1c(N)sc2c1CCCCC2	.	.	+	123.8*	1.1
CC(C)CC(C(=O)Nc1oc(-c2ccco2)c(-c2ccco2)c1C#N)N1C(=O)c2ccccc2C1=O (stereo not given)	-14.1	-3.5	+	81.6*	1.0
O=C(N[C@@H](Cc1cccnc1)C(=O)N1CCC[C@H]1C(=O)NCCc1ccccc1Cl)c1ccco1	.	3.6	.	.	.
Cc1ccc(S(=O)(=O)c2cc3c(=O)n4ccccc4nc3n(Cc3ccco3)c2=N)cc1	-13.6	1.1	+	78.3*	-0.1
C=CCNC(=S)N/N=C(\C)c1cccc(OC)c1	39.8*	1.6	i	-6.8	-5.4
CCCN(CCC)c1ccc(/C=C/c2ccc3cc(OCC)ccc3n2)cc1	-94.7	-0.7	+	?	-11.5
COC(=O)c1[nH]c2ccc(Br)cc2c1NC(=O)CN1CCN(C2CCCCC2)CC1	-112.1	1.3	+	-11.6	-9.1
COc1ccc(N/C=C\C(=O)c2ccc(C)cc2)cc1OC	-9.9	6.3	i	-0.2	-7.7
CCCCNC(=O)C[C@H]1C[C@@]2(C(=O)OC)C(=C[C@H](COCc3ccccc3)O[C@@H]2C)N(CCC2=CCCCC2)C1=O	.	0.9	.	.	.
COc1ccc(NC(=O)c2ccccc2)c([N+](=O)[O-])c1	8.0	0.7	+	?	-6.2
CC(=O)C1=C(C)N(Cc2ccc(Br)cc2)C(=S)NC1c1cccc(Br)c1 (stereo not given)	.	-0.5	.	.	.
Cn1nc(C(C)(C)C)cc1C(=O)Sc1cccc(Br)c1	44.1*	-8.8	i	-2.3	-5.5
O=S(=O)(/N=C(/Sc1ccccc1)c1ccccc1)c1ccccc1	37.6*	1.0	i	7.0	-1.2
Cc1cc(C(=O)CSc2nc3ccccc3[nH]2)c(C)n1CC1CCCO1 (stereo not given)	-73.2	6.4	i	-8.1	0.3
O=C(N/N=C/c1ccc([N+](=O)[O-])cc1)c1cc2ccccc2o1	12.2	-9.4	i	-3.8	-8.0
Cc1ccccc1-c1nnc2s/c(=C\c3ccc(N(C)C)cc3)c(=O)n12	.	.	+	82.4*	.
Cc1cc(SCC(=O)N/N=C/c2ccc(O)c(O)c2O)c(C)cc1Br	12.1	10.8	+	92.6*	4.2
Cc1ccc(C(=O)OCC(=O)NC2CCCc3ccccc32)o1 (stereo not given)	6.1	-6.3	.	.	.
O=C(CN1C(=O)NC2(CCCCC2)C1=O)Oc1ccc2c(C(F)(F)F)cc(=O)oc2c1	44.5*	-2.2	.	.	.
SMILES	MLLE-PAM2 inh	TCR CD3 inh	PABP FP inh	eIF4H FP inh	RBBP9 inhibitor
Cc1cccc(NC(=S)Nc2cccc(C(F)(F)F)c2)n1	14.0	6.5	i	-9.2	-3.8
O=C(Nc1ccc(-n2nncc2-c2ccco2)cc1)c1ccc(F)cc1	-4.3	4.5	i	-0.7	-0.1
CCn1c(C)nc2cc(C(=O)NNC(=S)Nc3ccccc3)ccc21	2.9	10.6	i	4.5	-3.3
COCCCn1c(=N)c(C(=O)NCc2ccc3c(c2)OCO3)cc2c(=O)n3ccccc3nc21	0.8	2.4	i	7.5	-3.8
Cc1ccc(S(=O)(=O)N2CCCc3nc(-c4ccc(Br)cc4)ccc32)cc1	.	-5.8	.	.	.
N#Cc1[nH]nc2nc[nH]c(=O)c12	.	-2.0	.	.	.
C[C@H](c1ccccc1)N1C[C@@H](COCc2ccccc2)Oc2cccc(Oc3ccc(C(C)(C)C)cc3)c2S1(=O)=O	.	6.6	.	.	.
O=C(CCO)c1ccc(O)cc1	-13.3	26.8*	+	93.8*	0.3
Cc1cc(N2CCN(C(=O)OC(C)(C)C)C[C@H]2C)ccc1N1CC[C@@H](O)C1	.	5.1	.	.	.
COC(=O)[C@]12C[C@H](CC(=O)N3CCC(c4ccccc4)CC3)C(=O)N(Cc3ccc4c(c3)OCO4)C1=C[C@H](COCc1ccccc1)O[C@@H]2C	.	-0.7	.	.	.
Cn1c(=O)oc2ccc(S(=O)(=O)Nc3ccc(Cl)cc3[N+](=O)[O-])cc21	.	-10.3	.	.	.
COc1ccc(C2C=C(c3ccc(C)cc3)Nc3ncnn32)cc1 (stereo not given)	41.2*	-2.1	i	0.7	0.5
CC(=O)NCCn1c(C)cc2ccccc21	26.5	4.7	+	93.8*	.
CC(CC(=O)Nc1nnc(C(C)(C)C)s1)c1ccccc1 (stereo not given)	48.3*	-6.4	i	-7.4	.
Cc1ccc(CNC(=O)c2cc3c(=O)n4ccccc4nc3n(Cc3ccco3)c2=N)cc1	-7.5	8.3	+	56.4*	.
Cc1cccc(N2CCN(C(=O)c3ccccn3)CC2C)c1 (stereo not given)	-5.6	0.6	+	?	-2.3
O=C(Cc1cccc2ccccc12)NC(NC(=S)Nc1ccccc1Cl)C(Cl)(Cl)Cl (stereo not given)	45.9*	8.5	i	-7.1	-9.3
O=C(N[C@H](C(=O)N1CCC[C@H]1C(=O)NCc1ccccc1)c1ccccc1)c1ccccc1	.	-4.6	.	.	.
COc1ccc(CNS(=O)(=O)c2ccccc2Br)c(OC)c1	.	-1.3	.	.	.
COc1ccc(C(=S)N2CCN(c3ccccc3Cl)CC2)cc1OC	40.1*	1.4	i	8.5	-7.3
O=c1c2cc(N3CCOCC3)ccc2[nH]c(=S)n1Cc1ccc(Cl)cc1	-84.8	2.0	i	3.8	5.0
CC1(OC(=O)C2CCCC2)C(=O)C=C2C=C(c3ccsc3)N(Cc3ccco3)C=C2C1=O (stereo not given)	7.0	.	+	93.5*	.
Cc1ccc(-n2nnnc2SCC(=O)c2cc(C)n(CC3CCCO3)c2C)cc1 (stereo not given)	-83.8	0.1	i	12.2	.
C#CCC1c2ccccc2CCN1CC=C (stereo not given)	.	8.7	.	.	.
C=CCSc1nnc2c(n1)OC(c1cccnc1)Nc1ccccc1-2 (stereo not given)	7.5	-5.4	i	-3.4	-9.4
SMILES	MLLE-PAM2 inh	TCR CD3 inh	PABP FP inh	eIF4H FP inh	RBBP9 inhibitor
Cc1ccc(C(CCN(Cc2ccccc2)C(=O)c2ccco2)c2ccco2)cc1 (stereo not given)	-0.1	-3.6	i	39.8	-8.4
Cc1cccc(-n2nnnc2SCC(=O)c2cc(C)n(CC3CCCO3)c2C)c1 (stereo not given)	-97.9	-3.3	+	52.6*	-5.5
O=C(c1ccco1)N(CCC(c1ccccc1)c1ccco1)Cc1ccco1 (stereo not given)	-10.3	7.3	i	68.3*	-11.1
O=c1[nH]c2ccccc2nc1/C=C/c1ccc(F)cc1	-69.5	-15.2	+	86.2	-14.1
O=C(O)CN1C(=O)/C(=C\c2cc(Br)ccc2OCc2ccccc2Cl)SC1=S	24.8	13.4	+	59.5*	.
COCc1[nH]nc2c1C(c1ccc(F)cc1)N(c1ccc(OC)cc1)C2=O (stereo not given)	.	2.5	.	.	.
CCOC(=O)CC(=O)CSc1nc(N)c(C#N)c(-c2ccc(Cl)cc2)c1C#N	-5.0	4.6	+	114.3*	-9.2

High-throughput results from PubChem.
